For assay [1], the system named is BC1. Briefly: Cytotoxicity against human BC1 cells. In kind it is functional, cell-based.
For assay [2], the system named is KB. The assay can be described thus: Cytotoxicity against human KB cells. Format: functional, cell-based.
Assay [3] relates to NCI-H178. Briefly: Cytotoxicity against human […] cells. In kind it is functional, cell-based.
For assay [4], the system named is Candida albicans. Briefly: Antifungal activity against Candida albicans by XTT formazan assay. Format: functional, organism-based. In a few lines: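 Clinical isolate of Candida albicans tested by a modified soluble formazan (XTT) method. Viable cells read as XTT formazan absorbance at 450 nm. IC50 taken in μg/mL.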
(In general: Formazan colour is commonly taken as a measure of viable cells.)

Values after ≈ are worked out from the molar mass of the structure shown. Active and inactive are the calls of the source. The calls are words filed in the database; no cut-off is given here.

The term IC50 denotes the midpoint of a concentration-inhibition curve. The low end stands for greater potency in that assay, the high end for weaker potency in that assay. For the molecule `CC[C@H](C)/C=C(C)/C=C/C1=CC2=CC3=C(C(C)=O)C(=O)O[C@@]3(C)C(=O)C2=CO1`, the outcome in assay [1], in assay [2] and in assay [3] was inactive. This molecule yielded an IC50 in assay [4] of 24.3 µg/mL (≈ 63.9 µM).
In the case of `CC[C@H](C)/C=C(C)/C=C/C1=CC2=CC3=C(C(C)=O)C(=O)O[C@@]3(C)[C@H](O)C2=CO1` [ROTIORINOL A], the outcome in assay [1], in assay [2] and in assay [3] was inactive. Also, in assay [4], the IC50 stood at 10.5 µg/mL (≈ 27.5 µM).
In the case of `CC(=O)C1=C2C=C3C=C(/C=C/C(C)=C/[C@@H](C)CCO)OC=C3[C@@H](O)[C@]2(C)OC1=O` [ROTIORINOL C], the result in assay [1], in assay [2] and in assay [3] was inactive. The same molecule registered an IC50 in assay [4] of 16.7 µg/mL (≈ 41.9 µM).
For the molecule `CC[C@H](C)/C=C(C)/C=C/C1=CC2=C(Cl)C(=O)[C@@]3(C)OC(=O)C(C(C)=O)=C3C2=CO1` [RUBROROTIORIN], the result in assay [1], in assay [2] and in assay [3] was inactive. In addition, the IC50 in assay [4] is 0.6 µg/mL (≈ 1.45 µM).

The values are drawn from ChEMBL document CHEMBL1157962, “Antifungal azaphilones from the fungus Chaetomium cupreum CC3003” (J Nat Prod, 2006).
